Active and inactive are the calls of the source. The calls are words filed in the database; no cut-off is given here.
Assays:
[1] = system: Escherichia coli; assay: Antibacterial activity against Escherichia coli AB734 assessed as growth inhibition by broth microdilution method; type: functional
In short: (§1)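 MICs by broth microdilution in Mueller-Hinton broth following CLSI guidelines.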

[2] = system: Staphylococcus aureus; assay: Antibacterial activity against Staphylococcus aureus SH1000 assessed as decrease in membrane integrity at 4 times MIC by BacLight assay; type: functional, organism-based
In short: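 Membrane damage was measured with the BacLight assay in cells exposed to compound at 4 × MIC and compared with a drug-free control.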

[3] = Inhibition of Escherichia coli MurF ligase using D-Ala-D-Ala as substrate after 15 mins by malachite green assay
In short: (§2)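 After 15 min at 37 °C, Biomol reagent was added and phosphate read at 650 nm, in duplicate. RA was taken relative to a 5% DMSO control. IC50 was taken as the concentration giving 50% RA, from seven concentrations.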

[4] = system: Escherichia coli; assay: Antibacterial activity against Escherichia coli AB734 assessed as growth inhibition by broth microdilution method in presence of polymyxin B nonapeptide; type: functional
In short: (§3)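 Broth microdilution MIC in Mueller-Hinton broth per CLSI, run with 4 µg/mL polymyxin B nonapeptide to permeabilize the outer membrane.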

[5] = system: Escherichia coli; assay: Antibacterial activity against Escherichia coli SM1411 harboring acrAB deletion mutant assessed as growth inhibition by broth microdilution method; type: functional
In short: (§4)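 MIC by broth microdilution in Mueller-Hinton broth following CLSI guidelines. ES100 is the tolC derivative of AB734, and SM1411 is the acrAB derivative of 1411; both are efflux-deficient E. coli strains. Growth inhibition was read as the minimum inhibitory concentration.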

[6] = system: Escherichia coli; assay: Antibacterial activity against Escherichia coli 1411 assessed as growth inhibition by broth microdilution method in presence of polymyxin B nonapeptide; type: functional; in short: as §3
[7] = system: Escherichia coli; assay: Antibacterial activity against Escherichia coli ES100 harboring tolC deletion mutant assessed as growth inhibition by broth microdilution method; type: functional; in short: as §4
[8] = system: Staphylococcus aureus; assay: Antibacterial activity against Staphylococcus aureus SH1000 assessed as growth inhibition by broth microdilution method; type: functional; in short: as §1
[9] = molecular target: T1, UDP-N-acetylmuramoyl-tripeptide--D-alanyl-D-alanine ligase (Streptococcus pneumoniae, UniProt Q9ZHC3); assay: Inhibition of Streptococcus pneumoniae MurF ligase using D-Ala-D-Ala as substrate after 15 mins by malachite green assay
T1 sequence (Q9ZHC3 whole entry): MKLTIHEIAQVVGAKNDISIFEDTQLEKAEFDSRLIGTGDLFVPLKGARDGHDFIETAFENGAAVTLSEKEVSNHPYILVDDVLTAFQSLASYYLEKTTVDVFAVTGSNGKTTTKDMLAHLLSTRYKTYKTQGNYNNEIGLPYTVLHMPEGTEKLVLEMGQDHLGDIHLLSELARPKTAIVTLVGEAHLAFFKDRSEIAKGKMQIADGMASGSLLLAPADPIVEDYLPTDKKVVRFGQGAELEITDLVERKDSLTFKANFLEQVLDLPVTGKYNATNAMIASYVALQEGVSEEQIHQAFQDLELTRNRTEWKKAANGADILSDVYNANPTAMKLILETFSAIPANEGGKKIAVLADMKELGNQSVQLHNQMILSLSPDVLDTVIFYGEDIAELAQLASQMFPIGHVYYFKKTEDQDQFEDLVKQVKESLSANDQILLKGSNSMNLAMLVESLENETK
In short: (§5)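 Purified S. pneumoniae MurF in 50 mM Hepes pH 8.0 with 50 mM MgCl2, 0.005% Triton X-114, 100 µM D-Ala-D-Ala, 50 µM UMtri-L-Lys and 250 µM ATP, with 5% DMSO final. After 15 min at 37 °C, Biomol reagent was added and absorbance read at 650 nm, in duplicate. RA was taken against a 5% DMSO control. IC50 was the 50% RA point from seven concentrations.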

[10] = system: Escherichia coli; assay: Antibacterial activity against Escherichia coli 1411 assessed as growth inhibition by broth microdilution method; type: functional; in short: as §1
[11] = molecular target: T2, UDP-N-acetylmuramoyl-tripeptide--D-alanyl-D-alanine ligase (Streptococcus pneumoniae) (UniProt Q9ZHC3); assay: Inhibition of Streptococcus pneumoniae MurF ligase using D-Ala-D-Ala as substrate assessed as residual activity at 100 uM after 15 mins by malachite green assay; in short: as §5
T2 sequence (whole entry): T1 sequence (Q9ZHC3 whole entry)

[12] = system: Escherichia coli; assay: Inhibition of […] MurF ligase using D-Ala-D-Ala as substrate assessed as residual activity at 100 uM after 15 mins by malachite green assay; in short: as §2
[13] = system: Escherichia coli; assay: Inhibition of […] MurF ligase using D-Ala-D-Ala as substrate assessed as residual activity at 250 uM after 15 mins by malachite green assay; in short: as §2
[14] = molecular target: T2, UDP-N-acetylmuramoyl-tripeptide--D-alanyl-D-alanine ligase (Streptococcus pneumoniae); assay: Inhibition of Streptococcus pneumoniae MurF ligase using D-Ala-D-Ala as substrate assessed as residual activity at 250 uM after 15 mins by malachite green assay; in short: as §5

SMILES: Cl.N#Cc1c(NC(=O)c2cc(OCCNC(=N)N)ccc2Cl)sc2c1CCN(Cc1ccccc1)C2
- MIC [1]: 32 µg/mL
- Activity [2]: inactive
- IC50 [3]: 57 µM
- MIC [4]: 16 µg/mL
- MIC [5]: 32 µg/mL
- MIC [6]: 16 µg/mL
- MIC [7]: 8 µg/mL
- MIC [8]: 8 µg/mL
- IC50 [9]: 55 µM
- MIC [10]: 32 µg/mL

SMILES: N#Cc1c(NC(=O)c2cccc(OCCN)c2)sc2c1CCCC2
- Activity [11]: 98%
- Activity [12]: 93%

SMILES: COC(=O)c1ccc(CN2CCc3c(sc(NC(=O)c4cc(OCCNC(=N)N)ccc4Cl)c3C#N)C2)cc1.Cl
- MIC [1]: 64 µg/mL
- Activity [2]: inactive
- IC50 [3]: 80 µM
- MIC [4]: 32 µg/mL
- MIC [5]: 16 µg/mL
- MIC [6]: 32 µg/mL
- MIC [7]: 8 µg/mL
- MIC [8]: 8 µg/mL
- IC50 [9]: 37 µM
- MIC [10]: 64 µg/mL

SMILES: N#Cc1c(NC(=O)c2cc(OCCNC(=N)N)ccc2Cl)sc2c1CCC(c1ccc(O)cc1)C2 (configuration not stated)
- Activity [2]: inactive

SMILES: N#Cc1ccc(COc2ccc(Cl)c(C(=O)Nc3sc4c(c3C#N)CCCC4)c2)cc1
- Activity [11]: 102%
- Activity [12]: 97%

SMILES: N#Cc1c(NC(=O)c2cc(OCc3ccccc3)ccc2Cl)sc2c1CCCC2
- Activity [11]: 81%
- Activity [12]: 82%

SMILES: Cl.N#Cc1ccc(CN2CCc3c(sc(NC(=O)c4cc(OCCNC(=N)N)ccc4Cl)c3C#N)C2)cc1
- MIC [1]: 256 µg/mL
- Activity [2]: inactive
- IC50 [3]: 66 µM
- MIC [4]: 32 µg/mL
- MIC [5]: 16 µg/mL
- MIC [6]: 32 µg/mL
- MIC [7]: 16 µg/mL
- MIC [8]: 16 µg/mL
- IC50 [9]: 61 µM
- MIC [10]: 128 µg/mL

SMILES: N#Cc1c(NC(=O)c2cccc(OCC3CCCC3)c2)sc2c1CCCC2
- Activity [11]: 81%
- Activity [12]: 99%

SMILES: COc1ccc(CN2CCc3c(sc(NC(=O)c4cc(OCCN)ccc4Cl)c3C#N)C2)cc1
- MIC [1]: 128 µg/mL
- Activity [2]: inactive
- IC50 [3]: 73 µM
- MIC [4]: 64 µg/mL
- MIC [5]: 64 µg/mL
- MIC [6]: 64 µg/mL
- MIC [7]: 32 µg/mL
- MIC [8]: 128 µg/mL
- IC50 [9]: 125 µM
- MIC [10]: 128 µg/mL

SMILES: N#Cc1c(NC(=O)c2cccc(OCn3cccn3)c2)sc2c1CCCC2
- Activity [11]: 89%
- Activity [12]: 85%

SMILES: N#Cc1c(NC(=O)c2cccc(OCc3ccc(Cl)cc3)c2)sc2c1CCCC2
- Activity [11]: 102%
- Activity [12]: 97%

SMILES: CC(C)(C)OC(=O)N1CCc2c(sc(NC(=O)c3cc(OCCNC(=O)C(F)(F)F)ccc3Cl)c2C#N)C1
- MIC [1]: > 256 µg/mL
- MIC [4]: > 256 µg/mL
- Activity [13]: 102%
- MIC [5]: > 256 µg/mL
- MIC [6]: > 256 µg/mL
- MIC [7]: > 256 µg/mL
- MIC [8]: > 256 µg/mL
- Activity [14]: 96%
- MIC [10]: > 256 µg/mL
